ChEMBL document CHEMBL3758100, “4H-Chromene-based anticancer agents towards multi-drug resistant HL60/MX2 human leukemia: SAR at the 4th and 6th positions” (Bioorg Med Chem, 2016)
pIC50: −log10 of the molar value.

What was measured:
[1] = Cytotoxicity against human HL60 cells assessed as cell growth inhibition after 48 hrs by cell titer blue cell viability assay; assay type: functional, cell-based; conditions: HL-60, 48 h
In short: (§1)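 HL60 or HL60/MX2 cells kept in RPMI 1640 with 10% FBS and 1% penicillin–streptomycin at 37 °C, 5% CO2. Seeded at 1 × 10^4 cells/well and exposed to serial dilutions (1% DMSO final; 1% DMSO medium as control) in triplicate for 48 h. Viability read by CellTiter-Blue. IC50 fitted with a dose–response model; at least three biological repeats on different days; mean ± SD.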

[2] = Cytotoxicity against human HL60/MX2 cells assessed as cell growth inhibition after 48 hrs by cell titer blue cell viability assay; assay type: functional, cell-based; conditions: HL60/MX2, 48 h; in short: as §1
[3] = system: HL-60; test: Selectivity ratio of IC50 for human HL60/MX2 cells to IC50 for human HL60 cells; assay type: functional
In short: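 Ratio of IC50 in HL60/MX2 over HL60, both from the 48 h CellTiter-Blue growth-inhibition assay. IC50s are means of at least three biological repeats. Two-tailed Student t test between the two cell lines.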

SMILES | pIC50 [1] | pIC50 [2] | Ratio IC50 [3]
C#CCOC(=O)CC1C(C(=O)OCC#C)=C(N)Oc2ccc(-c3cc(OC)cc(OC)c3)cc21 (configuration not stated) | 5.94 | 6.07 | 0.74
C#CCOC(=O)CC1C(C(=O)OCC#C)=C(N)Oc2ccc(-c3cccc(N)c3)cc21 (configuration not stated) | 5.76 | 6.27 | –
C#CCOC(=O)C1=C(N)Oc2ccc(-c3cc(OC)cc(OC)c3)cc2C1CC(=O)CCC (configuration not stated) | 5.16 | 5.27 | 0.78
C#CCOC(=O)C1=C(N)Oc2ccc(-c3cc(OC)cc(OC)c3)cc2C1CC(O)CCC (configuration not stated) | 4.33 | 4.45 | 0.77
CCCC(=O)CC1C(C(=O)OCC)=C(N)Oc2ccc(-c3cc(OC)cc(OC)c3)cc21 (configuration not stated) | 4.56 | 4.93 | 0.43
C#CCOC(=O)C1=C(N)Oc2ccc(-c3cc(OC)cc(OC)c3)cc2C1CC(=O)c1ccccc1 (configuration not stated) | 5.14 | 5.23 | 0.81
CCOC(=O)C1=C(N)Oc2ccc(-c3cc(OC)cc(OC)c3)cc2C1CC(=O)c1ccccc1 (configuration not stated) | 3.96 | 4.39 | 0.38
C#CCOC(=O)CC1C(C(=O)OCC#C)=C(N)Oc2cc3c(cc21)-c1cc(OC)cc(OC)c1CO3 (configuration not stated) | 4.38 | 5.13 | 0.18
C#CCOC(=O)CC1C(C(=O)OCC#C)=C(N)Oc2cc(C)c(-c3cccc(N)c3)c(C)c21 (configuration not stated) | 4.30 | 4.09 | 1.63
C#CCOC(=O)C1=C(N)Oc2ccc(-c3cc(OC)cc(OC)c3)cc2C1CC(O)c1ccccc1 (configuration not stated) | 4.00 | 4.27 | 0.54
CCOC(=O)CC1C(C(=O)OCC)=C(N)Oc2ccc(-c3cc(OC)cc(OC)c3)cc21 (configuration not stated) | 5.27 | 5.77 | 0.32
